Experimental data published in ChEMBL document CHEMBL1772969, “Synthesis, structure-activity relationship, and antimalarial activity of ureas and thioureas of 15-membered azalides” (J Med Chem, 2011).
In brackets after ≈: the same amount, converted by molar mass. Activity calls are given as the source filed them. The calls are words filed in the database; no cut-off is given here.

Legend:
Plasmodium berghei [1] = test: Antiplasmodial activity against Plasmodium berghei KBG-173 infected in mouse assessed as mouse without parasitemia at 960 mg/kg, sc bid for 3 days measured on day 31; assay type: functional, organism-based; parameters: dose 960 mg/kg
In short: (§1)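 P. berghei KBG-173: 5 × 10⁶ infected erythrocytes injected intraperitoneally into male mice (24–30 g); parasitemia 1.0–3.7% by day 3. Oil suspension given subcutaneously twice daily at 160, 40 or 10 mg/kg on days 3–5 postinfection (totals 960/240/60 mg/kg); 4–5 mice per group. Blood films on day 6, then biweekly to day 31; film-negative on day 31 counted as cured.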

Plasmodium falciparum [2] = test: Antimalarial activity against chloroquine/pyrimethamine-resistant Plasmodium falciparum W2 after 48 hrs by [3H]hypoxanthine incorporation assay; assay type: functional, organism-based
In short: (§2)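 [3H]hypoxanthine incorporation assay (Desjardins method, Milhous modification) with 48 h drug exposure. Compounds and controls were 2-fold diluted across 11 concentrations. IC50 was fitted by nonlinear logistic dose-response. Values are averaged where multiple results were generated, with relative errors usually <30%.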

[3] = Half life in human liver microsomes at 1 uM by LCMS analysis; assay type: ADME, Microsome
In short: (§3)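 Compound at 1 μM final with 0.5 mg/mL pooled human or mouse liver microsomes, 1.3 mM NADP, 3.3 mM MgCl₂, 0.1 M PBS pH 7.4. Reaction started with 1 U/mL G6PD, shaken at 37 °C. Aliquots quenched with cold acetonitrile at 0, 10, 20, 30 and 60 min and quantified by LCMS. t₁/₂ taken from log plot of total ion chromatogram area remaining.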

HepG2 = test: Cytotoxicity against human HepG2 cells after 1 to 4 hrs by MTS assay; assay type: cell-based
In short: (§4)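 HepG2 and THP-1 cells grown in RPMI 1640 with 10% FBS at 37 °C, 5% CO₂, and passaged twice weekly. Compounds applied as continuous exposure. Viability read by MTS reagent, 1–4 h incubation, absorbance at 490 nm; IC₅₀ derived.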

Plasmodium berghei [4] = test: Antiplasmodial activity against Plasmodium berghei KBG-173 infected in sc dosed mouse administered bid for 3 days; assay type: functional
In short: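 Male mice (24-30 g) were infected ip with 5 × 10⁶ P. berghei KBG-173-infected erythrocytes. Drug suspended in palm/peanut oil was given sc twice daily on days 3-5 post-infection at 160, 40 or 10 mg/kg per dose, 0.01 mL/g, in groups of 4-5. Blood films were taken day 6, then biweekly to day 31. Mice smear-negative on day 31 were counted cured. CD50 is the daily dose curing 50%.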

Plasmodium berghei [5] = test: Antiplasmodial activity against Plasmodium berghei KBG-173 infected in mouse assessed as mouse without parasitemia at 60 mg/kg, sc bid for 3 days measured on day 31; assay type: functional, organism-based; parameters: dose 60 mg/kg; in short: as §1
THP-1 = test: Cytotoxicity against human THP1 cells after 1 to 4 hrs by MTS assay; assay type: cell-based; in short: as §4
[6] = Half life in mouse liver microsomes at 1 uM by LCMS analysis; assay type: ADME, Microsome; in short: as §3
Plasmodium falciparum [7] = test: Antimalarial activity against chloroquine-sensitive Plasmodium falciparum D6 after 48 hrs by [3H]hypoxanthine incorporation assay; assay type: functional, organism-based; in short: as §2
Plasmodium falciparum [8] = test: Antimalarial activity against multidrug-resistant Plasmodium falciparum TM91C235 after 48 hrs by [3H]hypoxanthine incorporation assay; assay type: functional, organism-based; in short: as §2
[9] = Oral bioavailability in Sprague-Dawley rat at 30 mg/kg; assay type: ADME, organism-based; conditions: in vivo
In short: (§5)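 Male Sprague-Dawley rats (250–300 g), crossover design. Dosed 10 mg/kg iv, then 2-day washout, then 30 mg/kg oral (free base equivalent), formulated in 1%/20% Encapsin (w/v) and saline. Blood sampled up to 24 h and analysed by LC-MS/MS. Clearance and terminal-phase Vd based on blood concentration.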

[10] = Apparent volume of distribution during terminal phase in Sprague-Dawley rat at 10 mg/kg, iv and 30 mg/kg, po; assay type: ADME, organism-based; conditions: in vivo, read-out: Vz/F; in short: as §5
[11] = Blood clearance in Sprague-Dawley rat at 10 mg/kg, iv and 30 mg/kg, po; assay type: ADME, organism-based; conditions: whole blood; in short: as §5
[12] = Half life in Sprague-Dawley rat at 10 mg/kg, iv and 30 mg/kg, po; assay type: ADME, organism-based; conditions: in vivo; in short: as §5
Plasmodium berghei [13] = test: Antiplasmodial activity against Plasmodium berghei KBG-173 infected in mouse assessed as mouse without parasitemia at 240 mg/kg, sc bid for 3 days measured on day 31; assay type: functional, organism-based; parameters: dose 240 mg/kg; in short: as §1
Plasmodium falciparum [14] = test: Antimalarial activity against Plasmodium falciparum after 68 hrs; assay type: functional, organism-based
Plasmodium falciparum [15] = test: Ratio of compound IC50 to Azithromycin IC50 for Plasmodium falciparum; assay type: functional

| SMILES | Activity (Plasmodium berghei [1]) | IC50 (Plasmodium falciparum [2]) | half-life at 1 µM [3] | IC50 (HepG2) | CD50 (Plasmodium berghei [4]) | Activity (Plasmodium berghei [5]) | IC50 (THP-1) | half-life at 1 µM [6] | IC50 (Plasmodium falciparum [7]) | IC50 (Plasmodium falciparum [8]) | bioavailability [9] | Vd/F [10] | clearance [11] | half-life [12] | Activity (Plasmodium berghei [13]) | IC50 (Plasmodium falciparum [14]) | Ratio IC50 (Plasmodium falciparum [15]) |
| --- | --- | --- | --- | --- | --- | --- | --- | --- | --- | --- | --- | --- | --- | --- | --- | --- | --- |
| CC[C@H]1OC(=O)[C@H](C)[C@@H](O[C@H]2C[C@@](C)(OC)[C@@H](O)[C@H](C)O2)[C@H](C)[C@@H](O[C@@H]2O[C@H](C)C[C@H](N(C)C)[C@H]2O)[C@](C)(O)C[C@@H](C)CN(CCCN(CCC#N)C(=S)NCCc2ccccc2)[C@H](C)[C@@H](O)[C@]1(C)O | inactive | 51 nM | 1.72 h | 13000 nM | >960 mg/kg | inactive | 6000 nM | > 2 h | 88 nM | 48 nM |  |  |  |  |  |  |  |
| CC[C@H]1OC(=O)[C@H](C)[C@@H](O[C@H]2C[C@@](C)(OC)[C@@H](O)[C@H](C)O2)[C@H](C)[C@@H](O[C@@H]2O[C@H](C)C[C@H](N(C)C)[C@H]2O)[C@](C)(O)C[C@@H](C)CN(CCCN(CCC#N)C(=O)Nc2ccc(Cl)cc2Cl)[C@H](C)[C@@H](O)[C@]1(C)O | Active | 199 nM | > 2 h | 22000 nM | 420 mg/kg |  | 15000 nM | > 2 h | 229 nM | 123 nM | 18.4% | 23.3 L/kg | 7.7 mL/min/kg | 41.5 h |  |  |  |
| CC[C@H]1OC(=O)[C@H](C)[C@@H](O[C@H]2C[C@@](C)(OC)[C@@H](O)[C@H](C)O2)[C@H](C)[C@@H](O[C@@H]2O[C@H](C)C[C@H](N(C)C)[C@H]2O)[C@](C)(O)C[C@@H](C)CN(CCCNC(=O)NC(C)c2cccc3ccccc23)[C@H](C)[C@@H](O)[C@]1(C)O (some centres undefined) | Active | 106 nM | > 2 h | > 50000 nM | 397.5 mg/kg |  | 46000 nM | > 2 h | 292 nM | 107 nM |  |  |  |  | inactive |  |  |
| CC[C@H]1OC(=O)[C@H](C)[C@@H](O[C@H]2C[C@@](C)(OC)[C@@H](O)[C@H](C)O2)[C@H](C)[C@@H](O[C@@H]2O[C@H](C)C[C@H](N(C)C)[C@H]2O)[C@](C)(O)C[C@@H](C)CN(C)[C@H](C)[C@@H](O)[C@]1(C)O [AZITHROMYCIN] | Active | 2290 nM | > 2 h | > 50000 nM | 50 mg/kg |  | > 50000 nM | > 2 h | 1040 nM | 2110 nM | 33% | 20 L/kg | 11 mL/min/kg | 24 h | Active | 0.5 µg/mL (≈ 0.668 µM) | 88 |
